How the values were obtained:
DGKε (DGKε-His6) [1] = biological target: T1, DGKε (DGKε-His6) (Homo sapiens, UniProt P52429); experiment: Triton X-100/DOPC mixed micelle assay with [γ-32P]-ATP; type: biochemical; conditions: 0.1 mM ATP; 15 mM Triton X-100; 22.5 mol% DOPC; lysate
T1 sequence (P52429 1-567): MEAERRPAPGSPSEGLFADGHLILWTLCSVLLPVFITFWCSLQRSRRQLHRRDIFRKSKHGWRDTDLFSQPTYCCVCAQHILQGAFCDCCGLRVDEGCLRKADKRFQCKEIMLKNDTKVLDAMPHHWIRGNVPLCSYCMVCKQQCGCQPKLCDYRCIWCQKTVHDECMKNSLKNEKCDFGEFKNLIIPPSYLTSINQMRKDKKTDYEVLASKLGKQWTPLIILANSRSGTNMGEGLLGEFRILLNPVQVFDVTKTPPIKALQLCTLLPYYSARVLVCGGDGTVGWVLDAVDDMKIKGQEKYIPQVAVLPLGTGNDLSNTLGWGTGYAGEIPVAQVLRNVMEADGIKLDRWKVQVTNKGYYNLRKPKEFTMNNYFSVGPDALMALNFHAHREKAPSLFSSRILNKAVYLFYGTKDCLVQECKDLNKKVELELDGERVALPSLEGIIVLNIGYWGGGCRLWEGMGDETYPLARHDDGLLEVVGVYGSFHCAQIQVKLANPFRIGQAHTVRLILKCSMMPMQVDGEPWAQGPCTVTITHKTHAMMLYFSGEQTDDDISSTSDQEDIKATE
Procedure, shortened: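 Enzyme is the 100,000 g supernatant (30 min, 4 °C) of baculovirus-infected Sf21 cells expressing human DGKε-His6. Cells were lysed 10 min on ice in 1% NP-40, 20 mM Tris-HCl pH 7.5, 150 mM NaCl, 1 mM EDTA, phosphatase and protease inhibitors, then sonicated 5 min. DAG substrate was dried with DOPC into lipid films for the micelles, and DAG level was varied. Run in triplicate. Vmax and Km come from nonlinear regression of v0 versus [S] and from Hanes plots.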

DGKε (DGKε-His6) [2] = biological target: T1, DGKε (DGKε-His6); experiment: Triton X-100/DOPC mixed micelle assay with [γ-32P]-ATP, nonlinear regression; type: biochemical; conditions: competitive; substrate 18:0/20:4-DAG; 0.1 mM ATP; 15 mM Triton X-100; lysate
Procedure, shortened: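 DGKε-His6 was taken from the high-speed supernatant of NP-40-lysed, sonicated Sf21 cells infected with baculovirus. It phosphorylated 18:0/20:4-DAG or 20:4/20:4-DAG in Triton X-100/DOPC mixed micelles with [γ-32P]-ATP, with a phosphatidic acid species added as inhibitor. PA stock levels were set from measured phosphate content. Ki was fitted by nonlinear regression to a competitive inhibition model.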

| Km (mol%) (DGKε (DGKε-His6) [1]) | Ki, mol% (DGKε (DGKε-His6) [2]) [mol%] | SMILES |
| --- | --- | --- |
| 2.0 ± 0.7 |  | CCCCC/C=C\C/C=C\C/C=C\C/C=C\CCCC(=O)O[C@@H](CO)COC(=O)CCCCCCCCCCCCCCCCC [18:0/20:4-DAG, 1-stearoyl-2-arachidonoyl-DAG] |
| 3.5 ± 0.4 |  | CCCCC/C=C\C/C=C\CCCCCCCC(=O)OC[C@H](CO)OC(=O)CCCCCCC/C=C\C/C=C\CCCCC [18:2/18:2-DAG] |
| 2.0 ± 0.7 |  | CCCCC/C=C\C/C=C\C/C=C\C/C=C\CCCC(=O)OC[C@H](CO)OC(=O)CCC/C=C\C/C=C\C/C=C\C/C=C\CCCCC [20:4/20:4-DAG, 1,2-diarachidonoyl-DAG] |
|  | 4.4 ± 1.0 | CCCCC/C=C\C/C=C\C/C=C\C/C=C\CCCC(=O)OC[C@H](COP(=O)(O)O)OC(=O)CCC/C=C\C/C=C\C/C=C\C/C=C\CCCCC [20:4/20:4-PA] |

Source: paper PMC3237191 (FEBS letters, 2011)
